# HCV NS3 hel inh – blocks Hepatitis C virus NS3 helicase unwinding. NS3 helicase DNA unwinding, Cy5 molecular beacon fluorescence. inhibition, % at 10.9 µM. 290,000 tested, 0.56% active;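 active = inhibition above the mean of all tested compounds plus 3 SD, set per campaign, cut at about 35% in these data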;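 note: 0% = DMSO wells and 100% = thioflavine S control wells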
#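 System: Hepatitis C virus NS3 helicase domain fragment enzyme | Reagent: Annealed dual-labelled DNA beacon duplex, ATP-started | Compound dosing: 10.9 µM single point, 0.8% DMSO | Incubation: 1 h reaction at 25 °C, ATP-initiated | Technique: Cy5 fluorescence | Evaluation: Percent inhibition from t60/t0 fluorescence ratio | Benchmarks: Low DMSO, high thioflavine S at 110 µM | Replication: Singlicate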
# HSF1 activator – increases HSF-1 driven luciferase reporter signal; NIH3T3-HGL HSF-1 luciferase reporter, MG132, 8 h; 100% = twice DMSO control signal; activation, % at 9 µM; 300,000 tested, 1.7% active; AID 504408;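 active = mean replicate activation of at least 50% with a set share of replicates each reaching 50%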;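 note: 0% = median of the neutral control wells and 100% = twice that signal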
# core dimer inh – HCV core protein dimerization inhibition; TR-FRET GST/Flag-core106 dimerization, 1536-well; inhibition, % at 5 µM; 300,000 tested, 0.33% active; AID 1899;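 active = inhibition above the mean of all tested compounds plus 3 SD, set per screening campaign, cut at about 45% in these data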
#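 Test system: GST/Flag-tagged HCV core106 proteins; Medium: KF-containing HEPES buffer, pH 7.45, DTT, CHAPS, BSA; Times: compound-protein-antibody incubation 4 h at 22.5 °C; Detection: TR-FRET 671 and 617 nm emission; Benchmarks: wells lacking GST-core106 and wells with excess unlabelled core106.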
# HSP90 refold inh – inhibitors of HSP90 luciferase refolding in rabbit reticulocyte lysate | luciferase refolding luminescence, 3 h | inhibition, % at 5.6 µM | 290,000 tested, 0.91% active;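 active = inhibition above the screen-wide mean plus 3 SD, computed separately per campaign, cut at about 16% in these data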;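 note: 0% = DMSO wells and 100% = 60 µM geldanamycin wells; inhibitors lower the luminescence because luciferase stays unfolded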
# HSF1 inh – HSF1 inhibition; NIH3T3-HGL HSE-luciferase, MG132-induced, luminescence 8 h; active compounds read low; activity change, negative = inhibition, % at 7.5 µM (by protocol); 300,000 tested, 0.77% active;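 active = more than half of replicate wells show activity change below -50%, luminescence cut by over half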;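 note: luciferase reports HSF-1 transcriptional activity via heat shock element; 0% = median of DMSO wells and -100% = zero luminescence signal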
# FID counter – counter-screen for HCV NS3 helicase inhibitors: DNA intercalator displacement; DNA fluorescent intercalator displacement, fluorescence; inhibition, % at 7.9 µM; 290,000 tested, 0.17% active; AID 1845; in the data active = inhibition above about 37%;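 note: 0% = vehicle and 100% = reference compound; higher means more ethidium bromide displaced from hairpin DNA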
# Numbers without * were called inactive; ? = inconclusive; · = no result shown. This is a sample that favours compounds with a hit; in the whole collection about 3.9% have one here.
SMILES,HCV NS3 hel inh,HSF1 activator,core dimer inh,HSP90 refold inh,HSF1 inh,FID counter
CCOC(=O)c1cc(NC(=O)Nc2ccc(Br)cc2)c(C)nc1C,7.7,5.9,-8.0,0.3,-4.4,-3.7
N#Cc1c(NC(=O)/C=C/C(=O)O)sc2c1CCN(Cc1ccccc1)C2,25.5,58.7*,69.1*,1.5,16.1,-11.5
Cc1cccc(N2CCN(S(=O)(=O)c3c(C)[nH]c(C)c3C(=O)N3CCCC3)CC2C)c1 (centres undefined),-3.6,54.6*,-4.6,-1.6,16.8,-34.8
O=C(N/N=C/c1cn(-c2ccccc2)nc1-c1ccc2c(c1)OCCO2)c1ccncc1,-8.1,107.3*,-0.7,-0.5,52.7,-17.5
COc1ccc(C(=O)Nc2cc3c(cc2Cl)OCCCO3)cc1,3.5,53.3*,-1.0,-1.8,38.6,-10.0
COc1ccc(-c2csc3nc(-c4cccnc4)nc(Cl)c23)cc1OC,17.2,-13.0,-1.5,-1.5,5.2,-24.3
Cc1cc(C)c2[nH]c(=O)c(CN(Cc3ccco3)C(=S)NCC3CCCO3)cc2c1 (centres undefined),-11.1,70.3*,2.6,4.5,41.1,-10.3
CN(C)c1ccc(NC(=O)CSc2nnc(-c3ccco3)c(-c3ccco3)n2)cc1,26.2,5.4,38.3,-0.4,5.1,-28.8
CCc1ccc2nc(Nc3nc(COC)cc(=O)[nH]3)nc(C)c2c1,7.0,-3.2,2.1,0.4,-5.0,-10.8
C=C(C)C(=O)Nc1cccc(C2=NOC3(C2)C[C@@H](C(N)=O)N(C(=O)[C@H]2CCC(=O)N2)C3)c1 (some centres undefined),·,-4.2,81.1*,·,-2.3,·
C[C@@H](CC#N)CN1CC[C@H](C(C)(C)C)CCC1=O,17.6,-8.9,9.1,1.1,-2.6,-20.4
O=C(CSc1cccc2cccnc12)Nc1ccccc1F,2.2,9.6,4.2,0.8,3.5,-7.1
O=C(CN1C(=O)/C(=C/c2ccccc2)SC1=S)Nc1ncc(Cc2ccccc2)s1,9.4,-10.8,53.5*,4.1,-3.5,-11.6
CCOc1ccccc1CN1CCNC(=O)C1CC(=O)NCc1nccn1CC (centres undefined),-8.8,66.9*,3.6,-2.2,20.3,-2.9
O=C(Cn1nc(-c2ccccc2)ccc1=O)N1CCCCC1,11.4,-82.1,-9.0,1.9,-78.6*,-18.1
NC(=O)CSc1nnc(-c2ccccn2)n1N,-1.5,-5.8,-3.6,-4.2,14.4,0.1
O=C(Nc1ccc(N=Nc2ccccc2)cc1)c1ccccc1Cl,-3.1,72.5*,-5.9,-3.4,31.8,2.3
COc1cc([N+](=O)[O-])ccc1NC(=O)NCc1cccnc1,-2.4,6.6,0.7,-2.2,-7.1,2.4
Cc1onc(-c2c(F)cccc2Cl)c1C(=O)NC(C)c1ccccc1 (centres undefined),-15.4,6.4,-5.7,-0.5,-5.8,-12.2
CCc1cccc(CC)c1N(COC)C(=O)Cn1ccccc1=N,-6.0,-2.7,-4.8,2.7,-3.5,1.8
COc1nn(-c2ccccc2)c(=O)c(Cl)c1Cl,-4.3,-93.6,-87.8,-5.0,-93.2*,0.7
Cc1cccc(NC(=O)c2cc(-c3cc(C)cc(C)c3O)n[nH]2)c1,-0.8,33.4,4.0,-6.0,26.7,-4.6
C=CCOc1ccc(C(c2c(C)n(C)n(-c3ccccc3)c2=O)c2c(C)n(C)n(-c3ccccc3)c2=O)cc1,-3.1,-87.2,15.1,4.5,-84.6*,-38.5
Cc1nn(-c2ccccc2)c(Cl)c1/C=N\NC(=O)c1cnccn1,-0.2,1.3,3.5,1.0,9.6,-6.0
CSc1nnc(-c2cc3ccccc3cc2O)n1C,-4.4,·,-3.3,-3.0,·,-10.6
SMILES,HCV NS3 hel inh,HSF1 activator,core dimer inh,HSP90 refold inh,HSF1 inh,FID counter
CCc1cc(C(c2ccc(OC)c(OC)c2)N2CCOCC2)c(NC(=O)c2ccccc2)s1 (centres undefined),1.4,?,1.5,-1.5,24.6,-9.6
O=C(CN1C(=O)C2C3C=CC(C3)C2C1=O)OCC(=O)c1ccc(Br)cc1 (centres undefined),13.9,-65.7,0.6,-2.0,-60.2*,-25.4
CCNC(=S)Nc1ccc(Oc2ccccc2)cc1,-3.7,28.0,-5.5,-1.7,4.5,-1.7
Nc1nn(-c2ccccc2)c(N)c1N=Nc1ccccc1F,0.2,59.2*,-19.1,0.7,23.7,-4.2
O=C(c1cc2c(s1)-c1ccccc1OC2)N1CCN(c2ccccc2)CC1,1.0,-69.9,-30.0,1.6,-63.6*,-9.2
COC(=O)c1cn(C(=O)OC)c2ccccc12,3.9,0.1,-1.4,-3.2,-2.2,3.3
CCc1nc(SCC(=O)c2ccc(Cl)s2)c2oc3ccccc3c2n1,-3.4,84.2*,-18.7,0.9,35.4,-1.8
Cc1ccc(C)c(NC(=O)CN2C(=O)CC(C)S(=O)(=O)c3ccccc32)c1 (centres undefined),3.5,-4.6,-5.3,-4.3,2.7,-15.7
CCc1ccc(C(=O)NNC(=O)c2ccc(=O)n(C)n2)cc1,-2.4,2.5,-4.1,0.5,1.0,-2.2
O=c1c2ccccc2nnn1COc1ccc(Cl)cc1Br,6.3,56.4*,2.7,0.1,40.4,3.0
O=C(Cc1ccc([N+](=O)[O-])cc1)N1N=C(C2CC2)CC1(O)C(F)(F)F (centres undefined),7.0,67.7*,5.6,2.1,12.1,-5.5
COc1ccc(/C=N/NC(=O)c2nn(-c3ccc(C)c(C)c3)c(=O)c3ccccc23)cc1,9.3,4.4,55.7*,6.6,13.4,-9.4
COc1ccc(-n2nc(C(=O)NCC(=O)N3CCCC(C)C3)c3ccccc3c2=O)cc1Cl (centres undefined),-4.5,14.8,12.1,4.5,5.8,-35.5
COc1ccc(OC)c(CNc2nc3ccccc3n2CCN2CCCCC2)c1,-7.7,5.7,-3.8,2.2,1.3,10.2
O=[N+]([O-])c1ccc(/C([O-])=C(/C(=S)NCc2ccco2)[n+]2ccccc2)cc1,6.0,1.5,52.1*,-2.1,-4.1,0.6
Cc1cc2c(cc1C)NC(CC(=O)NCc1ccccc1)C(=O)N2 (centres undefined),3.9,75.5*,6.9,2.2,38.7,-3.0
N#C/C(=C\c1ccc(OCc2ccc(Br)cc2)cc1)C(=O)Nc1cccc(C(=O)O)c1,-12.4,72.2*,-7.5,0.1,34.0,-13.6
COCCN1C(=O)/C(=C2/C(=O)N(CC(=O)Nc3ccccc3Cl)c3ccccc32)SC1=S,-3.2,11.7,5.6,1.4,-5.4,1.4
CNC(=S)N(Cc1ccco1)Cc1cc2cc3c(cc2[nH]c1=O)OCCO3,-3.5,11.0,6.0,3.1,13.6,-4.1
COC(=O)Cn1c(=O)c2c(nc3n2CC(C)CN3Cc2ccccc2)n(C)c1=O (centres undefined),1.0,3.2,2.9,-3.1,0.3,-43.5
Cc1ccc(C(=O)Nc2cc3c(cc2Cl)OCCCO3)cc1,8.4,28.6,-0.4,-1.3,13.3,-13.0
CCc1ccc(C(=O)NC(CCSC)C(=O)OC)cc1 (centres undefined),5.1,-84.5,-1.6,0.7,-80.5*,-5.3
CN(C)c1ccc(-c2nc3n(n2)C(c2cccnc2)C2=C(CC(C)(C)CC2=O)N3)cc1 (centres undefined),-1.6,-76.0,-7.6,-1.8,-69.7*,-23.2
CC1(C)C2CC=C(/C=N/NC(=O)c3ccccc3Br)C1C2 (centres undefined),4.1,·,1.3,0.7,·,-1.5

# Source: PubChem BioAssay
